Reference: ChEMBL document CHEMBL1147785, “Novel peptidomimetic cysteine protease inhibitors as potential antimalarial agents” (J Med Chem, 2006)
The source made the active and inactive calls. The calls are words filed in the database; no cut-off is given here. Residues, ends and D or L forms follow the SMILES beside them. *: point of attachment. Cbz = O=C(OCc1ccccc1)*

These compounds were tested against T1, Caspase-6 (Homo sapiens) (UniProt P55212) (assay: Inhibition of human recombinant caspase6 upto 50 uM).
T1 sequence (whole entry): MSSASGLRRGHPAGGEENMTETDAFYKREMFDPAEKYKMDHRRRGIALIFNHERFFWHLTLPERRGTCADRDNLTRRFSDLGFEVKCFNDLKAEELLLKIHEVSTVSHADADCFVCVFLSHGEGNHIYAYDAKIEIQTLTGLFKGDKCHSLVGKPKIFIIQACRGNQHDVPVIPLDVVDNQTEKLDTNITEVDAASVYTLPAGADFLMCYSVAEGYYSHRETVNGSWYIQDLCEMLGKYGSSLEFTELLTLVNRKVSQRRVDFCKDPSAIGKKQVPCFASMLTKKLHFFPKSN
In the case of `O=C(CN1C(=O)[C@@H](COC(=O)Nc2cccc3ccccc23)N=C(c2ccccc2)c2ccccc21)N[C@H]1CC(=O)OC1O` (stereo not given in full), the Activity is reported as “inactive”.
In the case of `CC(C)[C@H](NC(=O)OCc1ccccc1)C(=O)N[C@H](C=O)Cc1ccccc1` (Cbz-Val-Phe-aldehyde), the Activity is reported as “inactive”.
With `O=C(CN1C(=O)[C@@H](COC(=O)Nc2ccc(Cl)cc2)N=C(c2ccccc2)c2ccccc21)N[C@H]1CC(=O)OC1O` (stereo not given in full) the Activity was “inactive”.
For `O=C(CN1C(=O)[C@@H](COC(=O)Nc2ccc(F)cc2)N=C(c2ccccc2)c2ccccc21)N[C@H]1CC(=O)OC1O` (stereo not given in full), the Activity was “inactive”.
In the case of `O=C(CN1C(=O)[C@@H](COC(=O)Nc2ccccc2)N=C(c2ccccc2)c2ccccc21)N[C@H]1CC(=O)OC1O` (stereo not given in full), the Activity is reported as “inactive”.

The compounds below were run against T2, Falcipain 2 (Plasmodium falciparum, UniProt Q9N6S8) (assay: Inhibition of Plasmodium falciparum recombinant FP2A fused with maltose binding protein).
T2 sequence (Q9N6S8 whole entry): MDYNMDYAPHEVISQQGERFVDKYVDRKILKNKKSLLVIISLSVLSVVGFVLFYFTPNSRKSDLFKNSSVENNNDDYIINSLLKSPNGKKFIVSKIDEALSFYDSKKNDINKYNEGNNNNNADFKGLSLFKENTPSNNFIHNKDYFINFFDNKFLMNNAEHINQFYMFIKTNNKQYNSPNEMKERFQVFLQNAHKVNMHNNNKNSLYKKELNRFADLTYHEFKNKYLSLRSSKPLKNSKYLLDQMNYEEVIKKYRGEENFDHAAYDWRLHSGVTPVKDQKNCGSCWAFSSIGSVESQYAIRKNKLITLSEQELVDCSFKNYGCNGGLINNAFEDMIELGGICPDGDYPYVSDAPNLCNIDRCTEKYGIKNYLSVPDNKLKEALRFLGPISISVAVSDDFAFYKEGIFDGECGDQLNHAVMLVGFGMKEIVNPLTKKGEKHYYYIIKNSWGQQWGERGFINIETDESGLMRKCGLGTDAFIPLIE
In short: (§1)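 Recombinant enzyme expressed in E. coli as a maltose binding protein fusion. Fluorescence assay using the fluorogenic substrate Z-Leu-Arg-AMC, with inhibitor at various concentrations. Hydrolysis rate was compared with DMSO-only negative controls and with positive controls containing a standard papain-family cysteine protease aldehyde inhibitor. Results are given as IC50.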
`O=C(CN1C(=O)[C@@H](COC(=O)Nc2cccc3ccccc23)N=C(c2ccccc2)c2ccccc21)N[C@H]1CC(=O)OC1O` (stereo not given in full) was tested, and the IC50 was 11.2 µM.
Work on `CC(C)[C@H](NC(=O)OCc1ccccc1)C(=O)N[C@H](C=O)Cc1ccccc1` (Cbz-Val-Phe-aldehyde) yielded an IC50 of 5 µM.
Work on `O=C(CN1C(=O)[C@@H](COC(=O)Nc2ccc(Cl)cc2)N=C(c2ccccc2)c2ccccc21)N[C@H]1CC(=O)OC1O` (stereo not given in full) yielded an IC50 of 15 µM.
`O=C(CN1C(=O)[C@@H](COC(=O)Nc2ccc(F)cc2)N=C(c2ccccc2)c2ccccc21)N[C@H]1CC(=O)OC1O` (stereo not given in full) was tested, and the IC50 was 16.3 µM.
`O=C(CN1C(=O)[C@@H](COC(=O)Nc2ccccc2)N=C(c2ccccc2)c2ccccc21)N[C@H]1CC(=O)OC1O` (stereo not given in full) was tested, and the IC50 was 21.5 µM.

These compounds were tested against T3, Falcipain 2B (Plasmodium falciparum, UniProt Q3HTL5) (assay: Inhibition of Plasmodium falciparum recombinant FP2B fused with maltose binding protein).
T3 sequence (Q3HTL5 whole entry): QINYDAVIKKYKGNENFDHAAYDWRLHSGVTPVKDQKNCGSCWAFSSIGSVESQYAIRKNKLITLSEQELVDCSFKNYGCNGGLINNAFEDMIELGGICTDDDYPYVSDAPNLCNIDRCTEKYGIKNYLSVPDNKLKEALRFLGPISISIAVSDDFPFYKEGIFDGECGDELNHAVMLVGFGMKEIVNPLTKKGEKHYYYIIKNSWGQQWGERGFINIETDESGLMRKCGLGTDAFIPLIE
In short: as §1
Compound `O=C(CN1C(=O)[C@@H](COC(=O)Nc2cccc3ccccc23)N=C(c2ccccc2)c2ccccc21)N[C@H]1CC(=O)OC1O` (stereo not given in full) has an IC50 of 17.9 µM.
In the case of `CC(C)[C@H](NC(=O)OCc1ccccc1)C(=O)N[C@H](C=O)Cc1ccccc1` (Cbz-Val-Phe-aldehyde), the IC50 is reported as 5 µM.
`O=C(CN1C(=O)[C@@H](COC(=O)Nc2ccc(Cl)cc2)N=C(c2ccccc2)c2ccccc21)N[C@H]1CC(=O)OC1O` (stereo not given in full) was tested, and the IC50 was 9.53 µM.
`O=C(CN1C(=O)[C@@H](COC(=O)Nc2ccc(F)cc2)N=C(c2ccccc2)c2ccccc21)N[C@H]1CC(=O)OC1O` (stereo not given in full) showed an IC50 of 12 µM.
With `O=C(CN1C(=O)[C@@H](COC(=O)Nc2ccccc2)N=C(c2ccccc2)c2ccccc21)N[C@H]1CC(=O)OC1O` (stereo not given in full) the IC50 was 19.8 µM.

Each compound was assayed against T4, Caspase-1 (Homo sapiens) (UniProt P29466) (assay: Inhibition of human recombinant caspase1 upto 50 uM).
T4 sequence (whole entry): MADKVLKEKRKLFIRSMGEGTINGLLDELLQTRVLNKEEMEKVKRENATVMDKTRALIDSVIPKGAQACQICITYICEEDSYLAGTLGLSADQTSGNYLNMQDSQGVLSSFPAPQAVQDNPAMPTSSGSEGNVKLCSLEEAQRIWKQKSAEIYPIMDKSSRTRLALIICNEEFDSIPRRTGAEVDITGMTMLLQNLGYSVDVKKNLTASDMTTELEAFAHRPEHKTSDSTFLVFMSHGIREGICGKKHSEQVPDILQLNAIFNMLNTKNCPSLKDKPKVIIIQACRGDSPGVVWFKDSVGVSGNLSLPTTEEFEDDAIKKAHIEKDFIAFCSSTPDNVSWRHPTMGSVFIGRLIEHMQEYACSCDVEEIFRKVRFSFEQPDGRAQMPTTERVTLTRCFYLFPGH
`O=C(CN1C(=O)[C@@H](COC(=O)Nc2cccc3ccccc23)N=C(c2ccccc2)c2ccccc21)N[C@H]1CC(=O)OC1O` (stereo not given in full) was tested, and the Activity was “inactive”.
With `CC(C)[C@H](NC(=O)OCc1ccccc1)C(=O)N[C@H](C=O)Cc1ccccc1` (Cbz-Val-Phe-aldehyde) the Activity was “inactive”.
In the case of `O=C(CN1C(=O)[C@@H](COC(=O)Nc2ccc(Cl)cc2)N=C(c2ccccc2)c2ccccc21)N[C@H]1CC(=O)OC1O` (stereo not given in full), the Activity is reported as “inactive”.
`O=C(CN1C(=O)[C@@H](COC(=O)Nc2ccc(F)cc2)N=C(c2ccccc2)c2ccccc21)N[C@H]1CC(=O)OC1O` (stereo not given in full) was tested, and the Activity was “inactive”.
`O=C(CN1C(=O)[C@@H](COC(=O)Nc2ccccc2)N=C(c2ccccc2)c2ccccc21)N[C@H]1CC(=O)OC1O` (stereo not given in full) was tested, and the Activity was “inactive”.

Each compound was assayed against T5, Caspase-4 (Homo sapiens) (UniProt P49662) (assay: Inhibition of human recombinant caspase4 upto 50 uM).
T5 sequence (whole entry): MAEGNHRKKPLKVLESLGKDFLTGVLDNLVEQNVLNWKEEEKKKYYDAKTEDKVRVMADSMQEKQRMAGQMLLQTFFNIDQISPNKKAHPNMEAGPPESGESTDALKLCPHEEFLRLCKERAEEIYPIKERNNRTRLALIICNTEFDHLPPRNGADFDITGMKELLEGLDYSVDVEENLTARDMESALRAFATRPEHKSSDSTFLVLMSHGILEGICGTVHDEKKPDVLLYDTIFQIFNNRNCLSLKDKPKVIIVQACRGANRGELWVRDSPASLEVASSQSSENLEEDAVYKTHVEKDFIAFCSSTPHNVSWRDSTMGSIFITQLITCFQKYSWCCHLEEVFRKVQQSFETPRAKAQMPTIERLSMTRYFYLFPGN
For `O=C(CN1C(=O)[C@@H](COC(=O)Nc2cccc3ccccc23)N=C(c2ccccc2)c2ccccc21)N[C@H]1CC(=O)OC1O` (stereo not given in full), the Activity was “inactive”.
For `CC(C)[C@H](NC(=O)OCc1ccccc1)C(=O)N[C@H](C=O)Cc1ccccc1` (Cbz-Val-Phe-aldehyde), the Activity was “inactive”.
`O=C(CN1C(=O)[C@@H](COC(=O)Nc2ccc(Cl)cc2)N=C(c2ccccc2)c2ccccc21)N[C@H]1CC(=O)OC1O` (stereo not given in full) was tested, and the Activity was “inactive”.
For `O=C(CN1C(=O)[C@@H](COC(=O)Nc2ccc(F)cc2)N=C(c2ccccc2)c2ccccc21)N[C@H]1CC(=O)OC1O` (stereo not given in full), the Activity was “inactive”.
For `O=C(CN1C(=O)[C@@H](COC(=O)Nc2ccccc2)N=C(c2ccccc2)c2ccccc21)N[C@H]1CC(=O)OC1O` (stereo not given in full), the Activity was “inactive”.

Each compound was assayed against T6, Caspase-5 (Homo sapiens) (UniProt P51878) (assay: Inhibition of human recombinant caspase5 upto 50 uM).
T6 sequence (whole entry): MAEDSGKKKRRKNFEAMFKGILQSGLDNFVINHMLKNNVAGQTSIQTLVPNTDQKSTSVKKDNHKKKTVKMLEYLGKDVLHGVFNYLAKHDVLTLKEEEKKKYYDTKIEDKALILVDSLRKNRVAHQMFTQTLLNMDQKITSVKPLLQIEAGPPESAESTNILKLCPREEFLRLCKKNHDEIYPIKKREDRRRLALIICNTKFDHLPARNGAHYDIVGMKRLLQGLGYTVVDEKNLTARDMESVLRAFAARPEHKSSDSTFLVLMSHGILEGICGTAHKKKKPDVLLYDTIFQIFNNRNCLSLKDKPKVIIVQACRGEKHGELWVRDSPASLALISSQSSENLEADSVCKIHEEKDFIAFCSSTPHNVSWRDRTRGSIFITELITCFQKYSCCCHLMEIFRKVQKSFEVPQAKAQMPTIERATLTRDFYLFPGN
In the case of `O=C(CN1C(=O)[C@@H](COC(=O)Nc2cccc3ccccc23)N=C(c2ccccc2)c2ccccc21)N[C@H]1CC(=O)OC1O` (stereo not given in full), the Activity is reported as “inactive”.
For `CC(C)[C@H](NC(=O)OCc1ccccc1)C(=O)N[C@H](C=O)Cc1ccccc1` (Cbz-Val-Phe-aldehyde), the Activity was “inactive”.
For `O=C(CN1C(=O)[C@@H](COC(=O)Nc2ccc(Cl)cc2)N=C(c2ccccc2)c2ccccc21)N[C@H]1CC(=O)OC1O` (stereo not given in full), the Activity was “inactive”.
For `O=C(CN1C(=O)[C@@H](COC(=O)Nc2ccc(F)cc2)N=C(c2ccccc2)c2ccccc21)N[C@H]1CC(=O)OC1O` (stereo not given in full), the Activity was “inactive”.
In the case of `O=C(CN1C(=O)[C@@H](COC(=O)Nc2ccccc2)N=C(c2ccccc2)c2ccccc21)N[C@H]1CC(=O)OC1O` (stereo not given in full), the Activity is reported as “inactive”.

Each compound was assayed against T7, Caspase-7 (Homo sapiens) (UniProt P55210) (assay: Inhibition of human recombinant caspase7 upto 50 uM).
T7 sequence (whole entry): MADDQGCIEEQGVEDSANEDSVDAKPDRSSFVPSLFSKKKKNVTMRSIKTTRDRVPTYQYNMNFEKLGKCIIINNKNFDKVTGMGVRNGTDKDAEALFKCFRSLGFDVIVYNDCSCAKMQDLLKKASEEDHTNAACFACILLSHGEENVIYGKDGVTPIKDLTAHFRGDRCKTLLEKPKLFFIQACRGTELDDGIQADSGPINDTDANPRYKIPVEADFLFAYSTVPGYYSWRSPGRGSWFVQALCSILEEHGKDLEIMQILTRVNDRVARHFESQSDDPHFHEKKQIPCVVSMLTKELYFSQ
For `O=C(CN1C(=O)[C@@H](COC(=O)Nc2cccc3ccccc23)N=C(c2ccccc2)c2ccccc21)N[C@H]1CC(=O)OC1O` (stereo not given in full), the Activity was “inactive”.
With `CC(C)[C@H](NC(=O)OCc1ccccc1)C(=O)N[C@H](C=O)Cc1ccccc1` (Cbz-Val-Phe-aldehyde) the Activity was “inactive”.
In the case of `O=C(CN1C(=O)[C@@H](COC(=O)Nc2ccc(Cl)cc2)N=C(c2ccccc2)c2ccccc21)N[C@H]1CC(=O)OC1O` (stereo not given in full), the Activity is reported as “inactive”.
`O=C(CN1C(=O)[C@@H](COC(=O)Nc2ccc(F)cc2)N=C(c2ccccc2)c2ccccc21)N[C@H]1CC(=O)OC1O` (stereo not given in full) was tested, and the Activity was “inactive”.
In the case of `O=C(CN1C(=O)[C@@H](COC(=O)Nc2ccccc2)N=C(c2ccccc2)c2ccccc21)N[C@H]1CC(=O)OC1O` (stereo not given in full), the Activity is reported as “inactive”.

Each compound was assayed against Caspase-8 (Homo sapiens) (UniProt Q14790) (assay: Inhibition of human recombinant caspase8 upto 50 uM).
Caspase-8 (Homo sapiens), sequence (Q14790 217-374 limits assumed): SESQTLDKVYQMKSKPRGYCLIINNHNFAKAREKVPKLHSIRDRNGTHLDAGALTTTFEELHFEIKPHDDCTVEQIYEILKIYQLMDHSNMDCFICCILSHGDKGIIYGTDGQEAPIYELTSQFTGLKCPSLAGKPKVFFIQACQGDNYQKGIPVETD
Caspase-8 (Homo sapiens), sequence (Q14790 385-479 limits assumed): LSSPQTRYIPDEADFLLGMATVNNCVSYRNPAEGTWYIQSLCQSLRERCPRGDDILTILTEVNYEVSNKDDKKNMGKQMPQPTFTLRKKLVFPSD
`O=C(CN1C(=O)[C@@H](COC(=O)Nc2cccc3ccccc23)N=C(c2ccccc2)c2ccccc21)N[C@H]1CC(=O)OC1O` (stereo not given in full) was tested, and the Activity was “inactive”.
With `CC(C)[C@H](NC(=O)OCc1ccccc1)C(=O)N[C@H](C=O)Cc1ccccc1` (Cbz-Val-Phe-aldehyde) the Activity was “inactive”.
In the case of `O=C(CN1C(=O)[C@@H](COC(=O)Nc2ccc(Cl)cc2)N=C(c2ccccc2)c2ccccc21)N[C@H]1CC(=O)OC1O` (stereo not given in full), the Activity is reported as “inactive”.
`O=C(CN1C(=O)[C@@H](COC(=O)Nc2ccc(F)cc2)N=C(c2ccccc2)c2ccccc21)N[C@H]1CC(=O)OC1O` (stereo not given in full) was tested, and the Activity was “inactive”.
With `O=C(CN1C(=O)[C@@H](COC(=O)Nc2ccccc2)N=C(c2ccccc2)c2ccccc21)N[C@H]1CC(=O)OC1O` (stereo not given in full) the Activity was “inactive”.
